In ChEMBL document CHEMBL1123508, “Relationship between lipophilic character and urinary excretion of nitroimidazoles and nitrothiazoles in rats” (J Med Chem, 1986):

Key:
Rattus norvegicus [1] = assay: The total 72 hr urinary excretion of unchanged compound reported as log (percent X 10) of the administered dose; conditions: in vivo
[2] = octanol/water
[3] = The amount of unchanged compound detected in urine collected at 0-18 hr after treatment; conditions: rat
[4] = The amount of unchanged compound in urine collected at 0-54 hr after treatment; conditions: rat
Rattus norvegicus [5] = assay: The total 36 hr urinary excretion of unchanged compound reported as log (percent X 10) of the administered dose; conditions: in vivo
[6] = The amount of unchanged compound in urine collected at 0-36 hr after treatment; conditions: rat
[7] = Partition coefficient (logP); conditions: octanol/water
[8] = The amount of unchanged compound in urine collected at 0-72 h after treatment; conditions: rat
Rattus norvegicus [9] = assay: The total 18 hr urinary excretion of the unchanged form of compound in urine was reported as log (percent X 10) of the administered dose by HPLC technique; format: ADME, organism-based; conditions: in vivo
How it was run: (§1)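 Female Sprague-Dawley rats (200 ± 20 g) on chow diet, three per compound, dosed ip in Me2SO (50 μmol mL⁻¹ kg⁻¹). Urine pooled over 0-18 h. One mL urine was spiked with internal standard and extracted, the residue was taken up in 200 μL methanol, and 10-20 μL was injected for HPLC of the unchanged drug. Values expressed as log (percent × 10) of dose.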

[10] = The amount of the unchanged form of compound detected in the urine samples collected at 0-18 hr after the treatment by HPLC technique; format: ADME, organism-based; conditions: rat, read-out: Amount excreted; how it was run: as §1
Rattus norvegicus [11] = assay: The total 18 hr urinary excretion of unchanged compound reported as log (percent X 10) of the administered dose; conditions: in vivo
Rattus norvegicus [12] = assay: The total 54 h urinary excretion of unchanged compound reported as log (percent X 10) of the administered dose; conditions: in vivo

SMILES	Log BR (Rattus norvegicus [1])	Log k' [2]	dose excreted [3] [%]	dose excreted [4] [%]	Log BR (Rattus norvegicus [5])	dose excreted [6] [%]	logP [7]	dose excreted [8] [%]	log(10 × % of dose excreted unchanged in urine) (Rattus norvegicus [9])	dose excreted [10] [%]	Log BR (Rattus norvegicus [11])	Log BR (Rattus norvegicus [12])
COC(=S)NCCn1c([N+](=O)[O-])cnc1C [CARNIDAZOLE]	2.364	0.465	6.7	23.1	2.33	21.5	0.9	23.1	1.819	6.5	1.826	2.364
Cc1ncc([N+](=O)[O-])n1CC(O)CCl (stereo not given) [ORNIDAZOLE]	2.625		13.2	36.9	2.471	29.6		42.1	2.068	11.7	2.121	2.567
Cn1c([N+](=O)[O-])cnc1CO	2.81	-0.11	32.6	60.6	2.754	56.8	-0.03	64.9			2.513	2.782
CN1CCN(Cc2ncc([N+](=O)[O-])n2C)CC1	2.658	0.014	41.7	45.5	2.658	45.5	-0.33	45.5			2.62	2.658
CCC(CC)C(O)Cn1c([N+](=O)[O-])cnc1C (stereo not given)	2.713	0.058	36.4	51.7	2.713	51.7	-0.08	51.7			2.561	2.713
CC(C)c1ncc([N+](=O)[O-])n1C [IPRONIDAZOLE]	1.96	0.45	4.3	9.1	1.96	9.1	1.06	9.1	1.398	2.5	1.633	1.96
Cc1ncc([N+](=O)[O-])n1CC(=O)N1CCN(C(=O)Cn2c([N+](=O)[O-])cnc2C)CC1	2.27	0.028	14.3	18.6	2.27	18.6		18.6			2.155	2.27
O=[N+]([O-])c1cnc(/C=C/c2ccc3c(c2)OCO3)n1CCO	1.529	0.659		3.4	1.529	3.4	2.03	3.4			1.529	1.529
Cn1c([N+](=O)[O-])cnc1C1CC1	2.113	0.455	4.1	12.9	2.113	12.9	1	12.9			1.613	2.113
O=[N+]([O-])c1cncn1CCN1CCOCC1 [NIMORAZOLE]	2.719	0.188	43.6	52.4	2.719	52.4		52.4			2.639	2.719
Nc1ncc(S(=O)(=O)c2ccc([N+](=O)[O-])cc2)s1	2.811	-0.049	48.6	64.7	2.811	64.7	-0.43	64.7			2.687	2.811
Cn1c([N+](=O)[O-])cnc1/C=C(\Oc1ccccc1)C(=O)O	2.337	-0.199	2.5	21.7	2.28	19	-1	21.7			1.4	2.337
CCN(CC)CCOCCn1c([N+](=O)[O-])cnc1C	2.455	0.021	23.4	28.5	2.455	28.5	-0.38	28.5			2.369	2.455
O=C1NCCN1c1ncc([N+](=O)[O-])s1 [NIRIDAZOLE]	1.861	0.363	4.6	7.3	1.861	7.3	0.92	7.3			1.663	1.861
O=[N+]([O-])c1c[nH]cn1	2.664	0	33.8	46.1	2.601	39.9		46.1			2.529	2.664
